# Source: ChEMBL document CHEMBL4765371, “Synthesis and evaluation of Na/K-ATP-ase inhibiting and cytotoxic in vitro activities of oleandrigenin and its selected 17β-(butenolidyl)- and 17β-(3-furyl)- analogues” (Eur J Med Chem, 2020)
# pIC50: −log10 of the molar value. Calls of active or inactive are those of the source. The calls are words filed in the database; no cut-off is given here.
# Assays:
# [1] = species: Sus scrofa; experiment: Inhibition of porcine kidney Na+/K+ ATPase at 50 uM assessed as enzyme residual activity using ATP as substrate incubated for 2 mins followed by substrate addition and measured after 6 mins (reference value: 100 +/-3.16%); format: tissue-based; settings: time 8.0 min
# [2] = test system: CCRF-CEM; experiment: Cytotoxicity against human CEM cells assessed as reduction in cell viability incubated for 72 hrs by resazurin assay; format: functional, cell-based
# Procedure, shortened: (§1)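 Cells (CEM, HeLa, MCF7, BJ fibroblasts) exposed to compounds for 72 h, viability read by resazurin staining. Values are means ± SD from at least three independent experiments run in triplicate.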
# [3] = test system: MCF7; experiment: Cytotoxicity against human MCF7 cells assessed as reduction in cell viability incubated for 72 hrs by resazurin assay; format: functional, cell-based; settings: MCF7, 72 h; procedure, shortened: as §1
# [4] = test system: HeLa; experiment: Cytotoxicity against human HeLa cells assessed as reduction in cell viability incubated for 72 hrs by resazurin assay; format: functional, cell-based; procedure, shortened: as §1
# [5] = test system: BJ; experiment: Cytotoxicity against human BJ cells assessed as reduction in cell viability incubated for 72 hrs by resazurin assay; format: cell-based; procedure, shortened: as §1
# [6] = test system: HeLa; experiment: Induction of cell cycle arrest in human HeLa cells assessed as decrease in accumulation of cells at G0/G1 phase at 1 to 10 uM incubated for 24 hrs by PI staining based flow cytometry analysis relative to control; format: functional; set-up: scale not given: the % may be the effect or the level left; settings: dose 1-10 µM
# Procedure, shortened: (§2)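 HeLa cells treated 24 h at 1 or 10 µM, then harvested, fixed and stained with propidium iodide. DNA content measured by flow cytometry and cells assigned to subG1 (apoptotic), G0/G1, S and G2/M. Compared with untreated and DMSO-only controls. Means of three independent experiments in triplicate; one-way ANOVA, p < 0.05.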
# [7] = test system: HeLa; experiment: Induction of cell cycle arrest in human HeLa cells assessed as increase in accumulation at subG1 phase at 1 to 10 uM incubated for 24 hrs by PI staining based flow cytometry analysis relative to control; format: functional; settings: dose 1-10 µM; procedure, shortened: as §2
# [8] = test system: HeLa; experiment: Induction of cell cycle arrest in human HeLa cells assessed as increase in accumulation at G2/M phase at 1 uM incubated for 24 hrs by PI staining based flow cytometry analysis relative to control; format: functional; procedure, shortened: as §2
# [9] = test system: HeLa; experiment: Induction of cell cycle arrest in human HeLa cells assessed as increase in accumulation at G2/M phase at 10 uM incubated for 24 hrs by PI staining based flow cytometry analysis relative to control; format: functional; procedure, shortened: as §2
# [10] = test system: HeLa; experiment: Induction of apoptosis in human HeLa cells assessed as fold increase in caspase 3/7 activity at 1 to 10 uM incubated for 24 hrs by fluorescence based assay relative to control; format: functional; settings: dose 1-10 µM
# [11] = test system: HeLa; experiment: Induction of apoptosis in human HeLa cells assessed as increase in PARP-1 cleavage at 10 uM incubated for 24 hrs by Western blotting analysis; format: functional, cell-based
# Procedure, shortened: (§3)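 HeLa cells treated 24 h at 1 and 10 µM. Lysates resolved by SDS-PAGE and immunoblotted for PARP-1, caspase-7 zymogen and fragment, Mcl-1, Bcl-2, p53, phospho-Rb, total Rb, phospho-Src (Tyr416) and total Src. β-actin used as loading control. Compared with untreated controls; three repeats.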
# [12] = test system: HeLa; experiment: Induction of apoptosis in human HeLa cells assessed as increase in caspase 7 fragmentation at 1 to 10 uM incubated for 24 hrs by Western blotting analysis; format: functional, cell-based; settings: dose 1-10 µM; procedure, shortened: as §3
# [13] = test system: HeLa; experiment: Induction of apoptosis in human HeLa cells assessed as downregulation of Bcl2 protein expression at 1 to 10 uM incubated for 24 hrs by Western blotting analysis; format: functional, cell-based; settings: dose 1-10 µM; procedure, shortened: as §3
# [14] = test system: HeLa; experiment: Induction of apoptosis in human HeLa cells assessed as downregulation of Mcl1 protein expression at 1 to 10 uM incubated for 24 hrs by Western blotting analysis; format: functional, cell-based; settings: dose 1-10 µM; procedure, shortened: as §3
# [15] = test system: HeLa; experiment: Induction of apoptosis in human HeLa cells assessed as reduction in Rb phosphorylation at 1 uM incubated for 24 hrs by Western blotting analysis; format: functional, cell-based; procedure, shortened: as §3
# [16] = test system: HeLa; experiment: Induction of apoptosis in human HeLa cells assessed as reduction in Rb level at 1 to 10 uM incubated for 24 hrs by Western blotting analysis; format: functional, cell-based; settings: dose 1-10 µM; procedure, shortened: as §3
# [17] = test system: HeLa; experiment: Downregulation of p53 protein expression in human HeLa cells at 1 to 10 uM incubated for 24 hrs by Western blotting analysis; format: functional, cell-based; settings: dose 1-10 µM; procedure, shortened: as §3
# [18] = test system: HeLa; experiment: Induction of cell cycle arrest in human HeLa cells assessed as increase in accumulation at S phase at 1 to 10 uM incubated for 24 hrs by PI staining based flow cytometry analysis; format: functional; settings: dose 1-10 µM; procedure, shortened: as §2
# [19] = test system: HeLa; experiment: Effect on Src kinase protein expression in human HeLa cells at 1 uM incubated for 24 hrs by western blot analysis; format: functional, cell-based; procedure, shortened: as §3
# [20] = test system: HeLa; experiment: Downregulation of Src kinase activity in human HeLa cells assessed as decrease in Src kinase phosphorylation at Tyr416 residue at 1 uM incubated for 24 hrs by Western blotting analysis
# [21] = test system: HeLa; experiment: Induction of apoptosis in human HeLa cells assessed as reduction in Rb phosphorylation at 1 to 10 uM incubated for 24 hrs by Western blotting analysis; format: functional, cell-based; settings: dose 1-10 µM; procedure, shortened: as §3
# [22] = test system: HeLa; experiment: Induction of apoptosis in human HeLa cells assessed as downregulation of Bcl2 protein expression at 1 uM incubated for 24 hrs by Western blotting analysis; format: functional, cell-based; procedure, shortened: as §3
SMILES,Activity [1] [%],pIC50 [2],pIC50 [3],pIC50 [4],pIC50 [5],also measured
CO[C@H]1C[C@H](O[C@H]2CC[C@@]3(C)[C@H](CC[C@@H]4[C@@H]3CC[C@]3(C)[C@@H](C5=CC(=O)OC5)[C@@H](OC(C)=O)C[C@]43O)C2)O[C@@H](C)[C@@H]1O,59.2,–,–,–,–,–
C[C@]12CC[C@H](O)C[C@H]1CC[C@@H]1[C@@H]2CC[C@]2(C)[C@@H](c3ccoc3)[C@@H](O)C[C@]12O,7.9,5.44,4.97,4.84,5.72,Activity [6]: 4.4%; fold change (FC) [7]: 2; Activity [8]: Active; Activity [9]: Active; fold change (FC) [10]: 2; Activity [11]: Active; Activity [12]: Active; Activity [13]: Active; Activity [14]: Active; Activity [15]: inactive; Activity [16]: Active; inhibition [17]: Active; Activity [18]: Active; Activity [19]: inactive; inhibition [20]: Active
CC(C)(C)[Si](C)(C)O[C@H]1CC[C@@]2(C)[C@H](CC[C@@H]3[C@@H]2CC[C@]2(C)[C@@H](c4ccoc4)[C@@H](O)[C@H]4O[C@]342)C1,74.4,4.46,4.85,4.49,4.79,–
C[C@]12CC[C@H](O)C[C@H]1CC[C@@H]1[C@@H]2CC[C@]2(C)[C@@H](c3ccoc3)[C@@H](O)[C@H]3O[C@]132,75.5,< 4.30,< 4.30,< 4.30,< 4.30,–
CC(C)(C)[Si](C)(C)O[C@H]1CC[C@@]2(C)[C@H](CC[C@@H]3[C@@H]2CC[C@]2(C)[C@@H](c4ccoc4)[C@@H](O)C[C@]32O)C1,15.1,5.00,4.71,4.57,5.24,–
CC(=O)O[C@H]1C[C@]2(O)[C@@H]3CC[C@@H]4C[C@@H](O)CC[C@]4(C)[C@H]3CC[C@]2(C)[C@H]1C1=CC(=O)OC1,64.8,–,–,–,–,Activity [6]: 4.4%; fold change (FC) [10]: 2; Activity [11]: Active; Activity [12]: Active; Activity [21]: Active; Activity [16]: Active; inhibition [17]: Active
CC(=O)O[C@H]1CC[C@@]2(C)[C@H](CC[C@@H]3[C@@H]2CC[C@]2(C)[C@@H](c4ccoc4)[C@@H](OC(C)=O)C[C@]32O)C1,79.9,4.85,4.69,4.37,5.21,–
CC(=O)O[C@H]1C[C@]2(O)[C@@H]3CC[C@@H]4C[C@@H](O)CC[C@]4(C)[C@H]3CC[C@]2(C)[C@H]1c1ccoc1,42.4,5.03,4.79,4.85,5.40,–
CC(=O)O[C@H]1C[C@]2(O)[C@@H]3CC[C@@H]4C[C@@H](O[Si](C)(C)C(C)(C)C)CC[C@]4(C)[C@H]3CC[C@]2(C)[C@H]1C1=CC(=O)OC1,79.3,4.76,4.69,4.47,4.97,–
CC(=O)O[C@H]1C[C@@]23O[C@@H]4OC(=O)C=C4[C@@H]1[C@@]2(C)CC[C@H]1[C@H]3CC[C@@H]2C[C@@H](O)CC[C@@]21C,83.9,< 4.30,< 4.30,< 4.30,< 4.30,–
CC(=O)O[C@H]1CC[C@@]2(C)[C@H](CC[C@@H]3[C@@H]2CC[C@]2(C)[C@@H](C4=CC(=O)OC4)[C@@H](OC(C)=O)C[C@]32O)C1 [GITOXIGENIN DIACETATE],101,6.40,5.77,5.96,6.70,Activity [6]: 4.4%; fold change (FC) [7]: 2; Activity [8]: 13.1%; Activity [9]: 11.9%; fold change (FC) [10]: 2; Activity [11]: Active; Activity [12]: Active; Activity [22]: Active; Activity [14]: Active; Activity [21]: Active; Activity [16]: Active; inhibition [17]: Active; Activity [18]: Active; Activity [19]: inactive; inhibition [20]: Active
CC(=O)O[C@H]1C[C@]2(O)[C@@H]3CC[C@@H]4C[C@@H](O[Si](C)(C)C(C)(C)C)CC[C@]4(C)[C@H]3CC[C@]2(C)[C@H]1c1ccoc1,69.1,< 4.30,< 4.30,< 4.30,< 4.30,–
